Data as given in BindingDB's records for doi:10.1016/j.bmcl.2017.04.043 (Vanderbilt University Medical Center, 2017).

Experiments:
Cytochrome P450 1A2 = molecular target: T1, Cytochrome P450 1A2 (Homo sapiens, UniProt P05177); experiment: ChEBML_1679936
T1 sequence (P05177 whole entry): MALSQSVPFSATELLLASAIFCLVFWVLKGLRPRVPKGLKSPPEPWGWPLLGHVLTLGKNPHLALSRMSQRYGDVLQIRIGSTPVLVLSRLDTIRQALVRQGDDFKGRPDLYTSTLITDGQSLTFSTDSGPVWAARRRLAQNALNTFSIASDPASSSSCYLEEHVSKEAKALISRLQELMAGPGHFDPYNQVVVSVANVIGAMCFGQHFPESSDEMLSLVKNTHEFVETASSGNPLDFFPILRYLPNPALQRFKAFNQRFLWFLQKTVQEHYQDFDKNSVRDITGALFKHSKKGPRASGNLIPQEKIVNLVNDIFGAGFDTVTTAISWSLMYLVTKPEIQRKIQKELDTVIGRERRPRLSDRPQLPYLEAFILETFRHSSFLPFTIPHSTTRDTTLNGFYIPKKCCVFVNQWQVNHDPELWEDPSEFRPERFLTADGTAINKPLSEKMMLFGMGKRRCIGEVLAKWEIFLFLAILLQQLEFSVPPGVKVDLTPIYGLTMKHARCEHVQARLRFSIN
Source text: Induction of CYP1A2 in cryopreserved human hepatocytes measured after 48 hrs

[1] = molecular target: T2, Muscarinic acetylcholine receptor M4 (Homo sapiens, UniProt P08173); experiment: ChEBML_1679899
T2 sequence (P08173 whole entry): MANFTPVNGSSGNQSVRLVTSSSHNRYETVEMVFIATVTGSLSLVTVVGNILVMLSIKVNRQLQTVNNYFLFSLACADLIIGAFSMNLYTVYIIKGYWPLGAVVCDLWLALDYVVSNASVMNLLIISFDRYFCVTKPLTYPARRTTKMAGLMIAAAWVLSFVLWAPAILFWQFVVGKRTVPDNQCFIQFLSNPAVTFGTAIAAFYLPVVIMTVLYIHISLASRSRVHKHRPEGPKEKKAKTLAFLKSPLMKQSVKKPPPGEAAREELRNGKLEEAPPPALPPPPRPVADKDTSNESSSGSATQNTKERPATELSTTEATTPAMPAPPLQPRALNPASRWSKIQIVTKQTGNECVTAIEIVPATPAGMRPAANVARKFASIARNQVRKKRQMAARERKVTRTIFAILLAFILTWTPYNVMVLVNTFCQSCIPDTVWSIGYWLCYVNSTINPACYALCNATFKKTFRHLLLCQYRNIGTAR
Source text: (§1) Positive allosteric modulation of human M4 receptor expressed in CHO cells coexpressing Gqi5 assessed as increase in acetylcholine-induced calcium mobilization

[2] = molecular target: T2, Muscarinic acetylcholine receptor M4; experiment: as §1
Summary of the method: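 Calcium mobilization in CHO cells expressing hM4 with Gqi5. Compound added in presence of a fixed EC20 concentration of acetylcholine. Values are means of three independent experiments, each run in triplicate.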

EC50 [1]	EC50 [2]	Structure (SMILES)	also measured
		Cc1nnc2sc(C(=O)NCc3ccc(-c4cccnc4F)cc3)c(N)c2c1C	EC50 (Cytochrome P450 1A2): > 50000 nM
776 nM		Cc1cc(-c2ccc(CNC(=O)c3sc4nnc(C)c(C)c4c3N)cc2)cnc1F	
	49 nM	Cc1nnc2sc(C(=O)NCc3ccc(-c4ccnc(F)c4)cc3)c(N)c2c1C	
	26.9 nM	Cc1nnc2sc(C(=O)NCc3ccc(-c4ccncc4)cc3)c(N)c2c1C	
63.1 nM		Cc1nnc2sc(C(=O)NCc3ccc(-c4cccnc4)cc3)c(N)c2c1C	
	100 nM	Cc1nnc2sc(C(=O)NCc3ccc(-c4cnccn4)cc3)c(N)c2c1C	
